Bioassay records (PubChem)
T cell HTS – modulates CD8 T cell binding to vesicles; 2C CD8+ T cell-vesicle binding, flow cytometry; hits give low values; response (vesicle binding), % at 7 µM; 330,000 compounds, 0.068% hits; AID 2052;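 active = response, share of CD8 T cells binding vesicles, and their 90th percentile fluorescence all below set limits, cut at about 80% in these data, passing the limit was not always enough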;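 also: values below 100% mean blocked vesicle binding to the CD8+ T cells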
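Incubation: binding step 1.5 h, 37 °C, antibody labelling 20 min, ice; system: murine 2C transgenic CD8+ T lymphocytes; technique: cytometric PE anti-B7-1 and Alexa647 anti-CD8 signals after 1% paraformaldehyde fixation; also added: QL9-charged Drosophila Ld/ICAM-1/B7-1 vesicles; control set: naked versus QL9-loaded vesicles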
CHT allo act – human CHT allosteric activation; Q9GZV3; B-score at 10 µM; CHT-expressing cells, membrane potential dye, choline EC20; hits give high values; LV-AA mutant CHT in HEK293 cells; 310,000 compounds, 0.49% hits;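 active = initial fluorescence not abnormally high and integrated response B-score, plate-corrected, over 3 SD above library mean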
VLA-4 inh – inhibition in a human VLA-4 binding assay | P13612 | VLA-4 expressing cells, ligand binding flow cytometry | inhibition, % (about 7 µM as worked out from the volumes in the protocol) | 330,000 compounds, 0.2% hits; in the data active = inhibition above about 50%
Target sequence (P13612 whole entry, looked up): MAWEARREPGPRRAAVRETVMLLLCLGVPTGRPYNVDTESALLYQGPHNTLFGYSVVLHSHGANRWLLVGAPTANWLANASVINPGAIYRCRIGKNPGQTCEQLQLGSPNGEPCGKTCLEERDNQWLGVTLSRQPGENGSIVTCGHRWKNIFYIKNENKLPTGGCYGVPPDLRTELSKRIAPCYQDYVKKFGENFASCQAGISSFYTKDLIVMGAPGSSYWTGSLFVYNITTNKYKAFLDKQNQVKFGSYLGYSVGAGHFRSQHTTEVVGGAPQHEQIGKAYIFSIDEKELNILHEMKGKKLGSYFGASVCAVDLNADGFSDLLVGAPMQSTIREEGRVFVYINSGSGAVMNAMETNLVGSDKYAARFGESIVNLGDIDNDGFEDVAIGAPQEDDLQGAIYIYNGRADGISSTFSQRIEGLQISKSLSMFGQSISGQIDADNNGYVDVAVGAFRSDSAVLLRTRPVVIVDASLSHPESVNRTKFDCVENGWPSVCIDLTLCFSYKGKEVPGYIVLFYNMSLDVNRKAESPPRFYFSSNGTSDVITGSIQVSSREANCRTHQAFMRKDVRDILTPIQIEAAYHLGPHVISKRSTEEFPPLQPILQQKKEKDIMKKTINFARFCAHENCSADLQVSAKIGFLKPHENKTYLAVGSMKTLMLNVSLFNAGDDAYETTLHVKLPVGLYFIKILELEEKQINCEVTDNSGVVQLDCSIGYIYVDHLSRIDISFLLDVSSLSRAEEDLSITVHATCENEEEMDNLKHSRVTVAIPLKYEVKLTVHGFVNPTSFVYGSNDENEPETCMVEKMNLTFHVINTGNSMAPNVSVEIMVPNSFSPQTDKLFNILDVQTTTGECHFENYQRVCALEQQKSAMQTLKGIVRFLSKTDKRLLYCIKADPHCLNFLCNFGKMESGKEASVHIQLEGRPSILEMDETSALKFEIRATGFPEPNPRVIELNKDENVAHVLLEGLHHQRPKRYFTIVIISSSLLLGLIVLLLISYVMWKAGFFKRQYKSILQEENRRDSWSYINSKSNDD
CHT inh – inhibits the human high affinity choline transporter | 310,000 compounds, 0.86% hits | Q9GZV3 | CHT-expressing cells, membrane potential dye, choline response; hits give low values | B-score at 10 µM;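 active = B-score over 3 SD under the library average, and starting fluorescence ratio not unusually high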;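 also: choline stimulus applied at its EC90 after an EC20 pre-addition; B-score computed on integrated fluorescence ratio after choline addition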
CHT activ conf – confirmation of human choline transporter (CHT) activators; CHT-expressing cells, membrane potential dye fluorescence (FDSS); % of choline EC20–EC90 response window; HEK293 expressing CHT LV-AA mutant; choline added at its EC20; shares compounds with CHT allo act; activation, % at 10 µM; 2,500 compounds, 91% hits;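 active = primary screen active, with duplicate mean activation above negative control mean plus 3 SD, cut at about 11% in these data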
HEK293 MP dye – activity in parental HEK293 cells lacking CHT; 2,500 compounds, 62% hits; membrane potential dye fluorescence (FDSS); measured after EC20 choline addition; ratio readout change at 10 µM, hits read low; AID 623908; shares compounds with CHT allo act;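 active = duplicate-averaged ratio beyond 3 SD from buffer wells, up or down, though filed actives are nearly all decreases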
Starred values were filed as active, the others as inactive; i = inactive; / = no result shown. A selection: hits, their analogues and other compounds. The true share with any hit is near 1.5%.

SMILES	T cell HTS	CHT allo act	VLA-4 inh	CHT inh	CHT activ conf	HEK293 MP dye
Cc1ccnc(NC(=O)CCC2CCCCC2)c1	414.6	i	11.8	i	27.1*	i
O=C1c2ccccc2C(=O)N1CCSc1nc2ccccc2c(=O)n1CCCN1CCOCC1	187.5	i	-12.4	i	/	/
Cc1ccc(C(C)C)cc1NC(=O)Nc1ccc([N+](=O)[O-])cc1	73.3	i	6.0	i	/	/
CCOC(=O)C1=C(N)OC2=C(C(=O)CC(C)(C)C2)C1c1ccc(CC)s1 (centres undefined)	323.3	7.6*	22.3	i	20.8*	i
CCCC(C(=O)NC1CCCCC1)N(Cc1ccco1)C(=O)CNS(=O)(=O)c1ccccc1 (centres undefined)	264.6	8.42*	17.5	i	33.3*	i
COC(=O)c1ccc(OC)c(CSc2nnc(COc3cccc(C)c3)o2)c1	274.3	i	12.2	i	19.2*	i
O=C(COC(=O)C1CCN(c2ccc(C(F)(F)F)cn2)CC1)NCc1ccccc1	248.5	/	3.2	/	/	/
CC(=O)N1CC(C)Sc2ccc(S(=O)(=O)NC3CCCCC3C)cc21 (centres undefined)	855.3	i	-3.1	i	/	/
COC1=C(Nc2ccccc2)C(=O)c2ccccc2C1=O	168.3	i	10.2	i	34.7*	-57.5*
CCC(C)(C)NC(=O)C(c1ccccc1)N(Cc1cccs1)C(=O)Cn1nnc2ccccc21 (centres undefined)	141.0	i	4.6	i	19.0*	i
COc1cc(/C=C/C(=O)O)cc(S(=O)(=O)Nc2cccc(SC)c2)c1OC	244.8	i	23.6	i	/	/
CCCCCc1ccc(C2=NNC(=O)CC2)cc1	220.6	i	-0.4	i	/	/
COc1ccc(N(CC(=O)NC2CCCC2)C(=O)CCC(=O)Nc2nc(C)cs2)cc1OC	243.9	i	-2.9	i	/	/
c1cc(-c2sc(-c3ccncc3)c(-c3ccncc3)c2-c2ccncc2)ccn1	243.6	i	-1.0	i	59.1*	-47.4*
Cc1ccc(S(=O)(=O)Nc2nc3ccccc3nc2NCc2ccco2)cc1	595.7	i	-164.9	i	/	/
CC(SC1=NCCN1S(=O)(=O)c1ccccc1)c1ccccc1 (centres undefined)	270.4	i	12.4	i	/	/
COc1cccc(/C=N/n2cncn2)c1OCC#N	654.1	6.37*	0.7	i	2.9	i
COc1cc(CCCN2CCNC[C@@H]2c2ccccc2)cc(OC)c1OC	257.5	/	-5.8	/	/	/
CC(C)N(C(=O)c1ccc(C(=O)Nc2ccc([N+](=O)[O-])cc2)cc1)C(C)C	606.1	i	14.1	i	/	/
CC1CCCCN1S(=O)(=O)c1cccc(S(=O)(=O)N2CCOCC2)c1 (centres undefined)	175.7	i	12.0	i	/	/
Cn1c(=O)c2c(nc(N3CCN(C(=O)c4ccco4)CC3)n2CCSc2ncccn2)n(C)c1=O	228.6	7.12*	6.1	i	56.7*	-58*
CN1CCN(Cc2nc3ccccc3c(=O)n2Cc2nc(-c3ccccc3F)cs2)CC1	319.7	8.2*	-132.2	i	29.6*	i
C#Cc1cccc(C(=O)N2CCCC(C(=O)c3ccc(OC)cc3C)C2)c1 (centres undefined)	468.9	i	5.0	i	/	/
O=C(Nc1cc(C(F)(F)F)ccc1N1CCOCC1)c1ccc[n+]([O-])c1	439.9	i	-2.7	i	/	/
Cc1ccn2c(c1)nc(=O)c1cc(S(=O)(=O)N3CCCCC3)ccc12	286.3	i	0.7	i	31.8*	-26.8*
CC[C@@H](C)[C@H](CN[C@H](CNC)C(C)C)NC[C@@H](C)c1ccc(CC(C)C)cc1	848.4	i	16.0	i	0.4	i
Cc1ccc(C(=O)N/N=C\c2ccccn2)cn1	535.9	i	8.4	i	39.8*	-37.7*
CCN(CC)CCCN(C(=O)c1cccs1)c1nc(-c2ccc(OC)cc2)cs1	213.3	6.32*	-5.3	i	48.0*	-47.2*
